# Measured values from ChEMBL document CHEMBL2034960, “Bryonolic acid transcriptional control of anti-inflammatory and antioxidant genes in macrophages in vitro and in vivo” (J Nat Prod, 2012).
# Activity calls are given as the source filed them. No cut-off for these calls is given here.
# Experiments:
# RAW264.7 [1] = assay: Antiinflammatory activity in mouse RAW264.7 cells assessed as inhibition of LPS-induced nitric oxide production after 24 hrs by Griess method; assay type: functional, cell-based; conditions: RAW264.7, 24 h
# [2] = Solubility of the compound in DMSO; assay type: physicochemical
# RAW264.7 [3] = assay: Antiinflammatory activity in mouse RAW264.7 cells assessed as inhibition of LPS-induced iNOS protein expression at 50 uM after 24 hrs by immunoblot analysis relative to control; assay type: functional, cell-based
# RAW264.7 [4] = assay: Antiinflammatory activity in mouse RAW264.7 cells assessed as inhibition of LPS-induced iNOS protein expression at 100 uM after 24 hrs by immunoblot analysis; assay type: functional, cell-based
# RAW264.7 [5] = assay: Antiinflammatory activity in mouse RAW264.7 cells assessed as inhibition of LPS-induced iNOS […] expression at 50 uM after 24 hrs by immunoblot analysis; assay type: functional, cell-based
# RAW264.7 [6] = assay: Antioxidant activity in LPS-stimulated mouse RAW264.7 cells assessed as induction of HO-1 protein expression after 24 hrs by immunoblot analysis; assay type: functional, cell-based
# RAW264.7 [7] = assay: Antioxidant activity in LPS-stimulated mouse RAW264.7 cells assessed as induction of HO-1 protein expression at 50 uM after 24 hrs by immunoblot analysis; assay type: functional, cell-based
# RAW264.7 [8] = assay: Antioxidant activity in LPS-stimulated mouse RAW264.7 cells assessed as induction of HO-1 protein expression at 100 uM after 24 hrs by immunoblot analysis; assay type: functional, cell-based
# RAW264.7 [9] = assay: Antioxidant activity in LPS-stimulated mouse RAW264.7 cells assessed as induction of HO-1 mRNA expression at 50 uM after 24 hrs by RT-PCR analysis; assay type: functional, cell-based
# RAW264.7 [10] = assay: Antioxidant activity in LPS-stimulated mouse RAW264.7 cells assessed as induction of HO-1 mRNA expression at 100 uM after 24 hrs by RT-PCR analysis; assay type: functional, cell-based
# RAW264.7 [11] = assay: Antioxidant activity in mouse RAW264.7 cells assessed as induction of HO1 expression at 50 uM after 24 hrs by immunoblot analysis; assay type: functional, cell-based
# RAW264.7 [12] = assay: Antioxidant activity in mouse RAW264.7 cells assessed as induction of HO1 expression at 100 uM after 24 hrs by immunoblot analysis; assay type: functional, cell-based
# RAW264.7 [13] = assay: Antioxidant activity in mouse RAW264.7 cells assessed as induction of HO1 expression at 100 uM after 6 hrs by immunoblot analysis; assay type: functional, cell-based
# RAW264.7 [14] = assay: Antioxidant activity in mouse RAW264.7 cells assessed as induction of HO1 expression at 100 uM after 48 hrs by immunoblot analysis; assay type: functional, cell-based
# RAW264.7 [15] = assay: Antioxidant activity in mouse RAW264.7 cells assessed as induction of HO1 expression at 100 uM after 72 hrs by immunoblot analysis; assay type: functional, cell-based
# RAW264.7 [16] = assay: Antioxidant activity in mouse RAW264.7 cells assessed as induction of HO1 expression at 100 uM after 66 hrs by immunoblot analysis; assay type: functional, cell-based
# RAW264.7 [17] = assay: Antioxidant activity in LPS-stimulated mouse RAW264.7 cells assessed as induction of HO-1 mRNA expression at 100 uM after 4 hrs by RT-PCR analysis relative to control; assay type: functional
# RAW264.7 [18] = assay: Antioxidant activity in LPS-stimulated mouse RAW264.7 cells assessed as induction of HO-1 mRNA expression at 100 uM after 20 hrs by RT-PCR analysis relative to control; assay type: functional
# RAW264.7 [19] = assay: Induction of Nrf2 mRNA expression in mouse RAW264.7 cells at 100 uM after 20 hrs by quantitative RT-PCR analysis relative to control; assay type: functional
# [20] = molecular target: T1, Nuclear factor erythroid 2-related factor 2 (Mus musculus) (UniProt Q60795); assay: Induction of Nrf2-mediated NQO1 mRNA expression in mouse RAW264.7 cells at 100 uM after 20 hrs by quantitative RT-PCR analysis relative to control; assay type: cell-based
# T1 sequence (whole entry): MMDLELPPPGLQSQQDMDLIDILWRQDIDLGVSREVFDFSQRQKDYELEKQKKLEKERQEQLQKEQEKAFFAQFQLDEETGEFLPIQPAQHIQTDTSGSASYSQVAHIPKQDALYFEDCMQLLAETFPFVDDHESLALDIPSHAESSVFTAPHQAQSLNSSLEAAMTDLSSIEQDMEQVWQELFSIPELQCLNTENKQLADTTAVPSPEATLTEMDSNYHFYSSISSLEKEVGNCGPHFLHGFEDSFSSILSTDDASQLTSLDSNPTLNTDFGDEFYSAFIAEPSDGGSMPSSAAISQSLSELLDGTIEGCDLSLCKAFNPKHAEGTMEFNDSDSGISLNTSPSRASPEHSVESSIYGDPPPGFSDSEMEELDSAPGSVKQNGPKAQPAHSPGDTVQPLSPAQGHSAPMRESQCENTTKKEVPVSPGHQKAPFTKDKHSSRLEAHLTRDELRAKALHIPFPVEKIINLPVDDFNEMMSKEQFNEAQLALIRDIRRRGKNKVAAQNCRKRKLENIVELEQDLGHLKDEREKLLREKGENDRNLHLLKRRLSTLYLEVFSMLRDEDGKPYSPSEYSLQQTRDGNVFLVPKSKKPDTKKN
# In short: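 RAW 264.7 cells (DMEM, 10% FBS, 37°C, 5% CO2) exposed to 100 μM compound for a series of time points without stated LPS activation. Total RNA isolated, converted to cDNA, and NQO1 quantified by TaqMan real-time RT-PCR using mouse-specific assays. Fold change versus control derived by the ΔΔCt relative quantification method (40 cycles, 95/60 °C).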
# [21] = molecular target: T1, Nuclear factor erythroid 2-related factor 2 (Mus musculus); assay: Induction of Nrf2-mediated CAT mRNA expression in mouse RAW264.7 cells at 100 uM after 16 hrs by quantitative RT-PCR analysis relative to control; assay type: cell-based
# [22] = molecular target: T1, Nuclear factor erythroid 2-related factor 2 (Mus musculus); assay: Induction of Nrf2-mediated CAT mRNA expression in mouse RAW264.7 cells at 100 uM after 20 hrs by quantitative RT-PCR analysis relative to control; assay type: cell-based
# [23] = molecular target: T1, Nuclear factor erythroid 2-related factor 2 (Mus musculus); assay: Induction of Nrf2-mediated GCLC mRNA expression in mouse RAW264.7 cells at 100 uM after 20 hrs by quantitative RT-PCR analysis relative to control; assay type: cell-based
# [24] = molecular target: T1, Nuclear factor erythroid 2-related factor 2 (Mus musculus); assay: Induction of Nrf2-mediated GCLC mRNA expression in mouse RAW264.7 cells at 100 uM after 24 hrs by quantitative RT-PCR analysis relative to control; assay type: cell-based
# [25] = molecular target: T1, Nuclear factor erythroid 2-related factor 2 (Mus musculus); assay: Induction of Nrf2-mediated GR mRNA expression in mouse RAW264.7 cells at 100 uM after 20 hrs by quantitative RT-PCR analysis relative to control; assay type: cell-based
smiles,measurement,setting,value
CC1(C)[C@@H](O)CC[C@]2(C)C3=C(CC[C@@H]12)[C@@]1(C)CC[C@@]2(C)CC[C@@](C)(C(=O)O)C[C@H]2[C@]1(C)CC3 [BRYONOLIC ACID],IC50,RAW264.7 [1],53.3 µM
same,solubility,[2],soluble
same,Activity,RAW264.7 [3],Active
same,Activity,RAW264.7 [4],Active
same,Activity,RAW264.7 [5],Active
same,Activity,RAW264.7 [6],Dose-dependent effect
same,Activity,RAW264.7 [7],Active
same,Activity,RAW264.7 [8],Active
same,Activity,RAW264.7 [9],Active
same,Activity,RAW264.7 [10],Active
same,Activity,RAW264.7 [11],Active
same,Activity,RAW264.7 [12],Active
same,Activity,RAW264.7 [13],Active
same,Activity,RAW264.7 [14],Active
same,Activity,RAW264.7 [15],inactive
same,Activity,RAW264.7 [16],inactive
same,fold change (FC),RAW264.7 [17],4.1
same,fold change (FC),RAW264.7 [18],11.3
same,fold change (FC),RAW264.7 [19],1.8
same,fold change (FC),[20],11.7
same,fold change (FC),[21],1.7
same,fold change (FC),[22],3.5
same,fold change (FC),[23],1.8
same,Activity,[24],inactive
same,fold change (FC),[25],1.5
